GalR3 antagonist = GalR3 antagonists in HEK293 cells, primary screen, cell-based, fluorescence readout. AID 651719, 2012. inhibition, % at 3 µM. Galanin receptor type 3 (Homo sapiens), O60755. HEK293 GalR3-CNG cAMP membrane potential fluorescence; galR3 body fused to GalR1 C-terminus. 0.44% of 360,000 active;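 active means inhibition above the screen-wide average plus 3 SD, cut at about 13% in these data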;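 further: forskolin and galanin both at EC90 stimulate the cells; cAMP rise reported by CNG channel membrane potential dye signal; 0% = forskolin plus galanin with DMSO and 100% = forskolin alone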
GASC-1 inh = inhibitors of GASC-1 histone demethylase, primary screen, biochemical, fluorescence, DELFIA europium; Lysine-specific demethylase 4C (Homo sapiens), Q9H3R0; GST-JMJD2C(1-420) H3K9me3 demethylation; inhibition, % at 2.35 µM; 0.069% of 330,000 active;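 active means more than half of a compound's replicate wells show inhibition beyond 50%, single wells judged on their own value; inconclusive means some, but no more than half, of replicates pass 50% inhibition; inactive means no replicate passes 50% inhibition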;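 further: signal counts dimethyl H3K9 product captured on neutravidin plate; 0% = median of DMSO wells and 100% = 0.3 times that DMSO median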
Target sequence (Q9H3R0 1-420 limits assumed): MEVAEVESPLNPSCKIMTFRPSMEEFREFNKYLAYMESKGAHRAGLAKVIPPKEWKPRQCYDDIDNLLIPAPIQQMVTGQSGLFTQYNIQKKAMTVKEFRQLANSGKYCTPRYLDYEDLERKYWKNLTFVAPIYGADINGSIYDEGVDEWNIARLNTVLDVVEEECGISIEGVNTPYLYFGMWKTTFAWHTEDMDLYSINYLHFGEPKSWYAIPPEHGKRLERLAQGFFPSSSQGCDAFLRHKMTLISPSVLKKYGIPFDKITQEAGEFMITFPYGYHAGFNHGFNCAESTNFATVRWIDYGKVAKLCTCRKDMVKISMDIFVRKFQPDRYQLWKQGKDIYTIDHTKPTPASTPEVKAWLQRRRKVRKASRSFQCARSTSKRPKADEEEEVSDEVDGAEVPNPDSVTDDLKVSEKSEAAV
697 NFkB inh = inhibitors of PMA/ionomycin-induced NF-kB reporter, 697 cells, primary screen, B-cell NF-kB inhibitor project, cell-based, luminescence, uHTS. 697 B-cell NF-kB luciferase reporter, 16 h. inhibition, % at 4 µM. 0.33% of 330,000 active. AID 435022, 2010; in the data active means inhibition above about 35%
NR2E3 ag-1 = inhibitors of NR2E3-RetCOR corepressor binding, primary screen, NR2E3 agonist project, biochemical, TR-FRET, GST-NR2E3, biotin-RetCOR. AID 2300, 2010. inhibition of corepressor binding, % at 4.78 µM. 0.12% of 320,000 active. 1536-well. Photoreceptor-specific nuclear receptor (Homo sapiens), Q9Y5X4;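 active means percent inhibition above the cutoff of mean plus 3 SD of all tested compounds, set per screening campaign, cut at about 20% in these data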;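 further: 0% = DMSO wells and 100% = biotin wells as full block of FRET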
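Material: NR2E3–RetCOR corepressor complex | Quantity: 1.35 nM GST-tagged NR2E3 final | Schedule: 5 h at 4 °C | Replication: Singlicate compound wells | Reagent: RetCOR corepressor, biotinylated, 7 nM | Controls: Biotin wells as high control, 0.6% DMSO wells as low control | Signal: TR-FRET, Eu(K)-anti-GST donor, streptavidin-D2 acceptor, ex 340, em 617/671 nm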
NR2E3 ag-2 = NR2E3 agonists in two-hybrid cells, primary screen, cell-based, luminescence, CHO-S, Gal4-NCOR/VP16-NR2E3 | luciferase | Photoreceptor-specific nuclear receptor (Homo sapiens), Q9Y5X4 | 0.35% of 360,000 active | inhibition of corepressor binding, % at 3.98 µM;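 active means inhibition above the mean of all tested compounds plus 3 SD, cut at about 70% in these data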;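 further: 0% = DMSO with NR2E3 transfected cells and 100% = cells lacking NR2E3 construct; higher means lower luciferase signal from less NR2E3 corepressor binding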
Jurkat NFkB inh = inhibitors of induced NF-kB luciferase reporter, primary screen, TCR NF-kB activation inhibitor project, cell-based, luminescence, uHTS | 0.53% of 330,000 active | Jurkat, PMA/ionomycin-induced NF-kB luciferase reporter | inhibition, % at 4 µM | AID 435003, 2010; in the data active means inhibition above about 50%
GalR3 antag conf = GalR3 antagonist hit confirmation, cell-based, fluorescence, triplicate; shares compounds with GalR3 antagonist; HEK293 GalR3 CNG cAMP biosensor, membrane potential fluorescence; galR3 fused to GalR1 carboxy tail; challenged with forskolin and galanin at EC90; inhibition, % at 3 µM; 59% of 1,600 active;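 active means inhibition above the primary screen's cutoff, the mean inhibition of all screened compounds plus 3 SD, cut at about 13% in these data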;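 further: 0% = forskolin plus galanin and 100% = forskolin alone with DMSO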
HEK-CNG parental = nonspecific cAMP agonists in parental HEK-CNG cells, counter-screen for GalR3 antagonist project, cell-based, fluorescence, high throughput; 10% of 1,600 active; shares compounds with GalR3 antagonist; AID 652268, 2013; activation, % at 3 µM; HEK293-CNG parental cells, cAMP membrane potential fluorescence; normalised: DMSO wells 0%, forskolin wells 100%; in the data active means activation above about 1.3%
Numbers without * were called inactive; i = inactive; ? = inconclusive; . = no result given. Shown are actives, neighbours in structure and some others; about 1.5% of the full set was active somewhere.

SMILES	GalR3 antagonist	GASC-1 inh	697 NFkB inh	NR2E3 ag-1	NR2E3 ag-2	Jurkat NFkB inh	GalR3 antag conf	HEK-CNG parental
CC(NCC1COc2ccccc2O1)C(=O)NCc1ccccc1 (configuration not stated)	13*	9	-1	4	-12	-1	7	0
CC(C)Oc1ccccc1C1Nc2ccccc2C(=O)N1c1ccc2c(c1)OCCO2 (configuration not stated)	1	2	-156	1	-68	-101	.	.
Cc1nccn1CC(=O)N/N=C/c1ccccc1O	2	7	-5	-3	28	-7	.	.
O=C(NC(=O)N1CCN(c2ccccc2)CC1)c1ccc(Cl)cc1	-6	4	-29	-4	-39	-40	.	.
CCc1ccc(N2C(=O)Nc3ccccc3C2(O)C(=O)N2CCN(c3ccccn3)CC2)cc1 (configuration not stated)	2	-13	-13	-1	-18	17	.	.
CC(C)CC1NC(=O)N(Cc2nc3ccccc3s2)C1=O (configuration not stated)	19*	-5	13	-2	6	-6	-1	0
Cc1cc(C)c2cc(C=O)c(Cl)nc2c1	15*	3	13	3	31	2	40*	2.7*
CC(=O)N1c2ccc(S(=O)(=O)NCC3CCC(C(=O)Nc4cccc(C)n4)CC3)cc2CC1C (configuration not stated)	24*	-6	-8	-3	31	30	11	0
COc1ccc(-c2cc(-c3n[nH]c(=S)n3-c3cccc4ccccc34)[nH]n2)cc1	52*	-1	8	4	42	-4	49*	0
CC(=O)N1c2ccc(S(=O)(=O)N3CCC(C(=O)Nc4ncccc4C)CC3)cc2CC1C (configuration not stated)	5	14	-4	3	-17	2	.	.
COc1cc(C(=O)N/N=C/C2CC=CCC2)cc(OC)c1OC (configuration not stated)	13*	0	.	-1	26	.	1	0
Cn1c(CNc2ccc(Cl)cc2)nc2ccccc21	2	-1	-16	3	-117	-20	.	.
CNCC(O)c1ccc(OC(=O)C(C)(C)C)c(OC(=O)C(C)(C)C)c1 (configuration not stated)	55*	.	-16	2	-52	-6	63*	13*
Cc1cc(-c2nnc(SCC(=O)Nc3ccc(C)c(C)c3)n2N)n[nH]1	5	1	2	0	-29	6	.	.
CC(C)NC(=O)N1CCCN(c2nc3ccc(Cl)cc3s2)CC1	20*	-6	-58	6	-27	4	7	0
Cc1ccc(C)c(S(=O)(=O)Nc2ccc(C(=O)NCCc3ccccn3)cc2)c1	-5	11	18	3	-44	11	.	.
CNc1ncnc2c1ncn2[C@H]1CN(Cc2cccnc2)C[C@@H](CO)O1	-2	.	.	.	4	.	.	.
Cn1c(=O)c2c(ncn2Cc2ccc(Cl)cc2)n(C)c1=O	15*	-12	-5	3	-16	6	0	0
COc1ccc(C(=O)N/N=C/c2cc3ccccc3[nH]c2=O)cc1	.	-12	35	-4	-9	7	60*	0
CC1CCCN(C(=O)CN2C(=O)NC(C)(c3ccc4ccccc4c3)C2=O)C1 (configuration not stated)	-6	12	15	.	-23	20	.	.
O=C(CCN1C(=O)/C(=C/c2ccc3c(c2)OCO3)SC1=S)Nc1ccc(C(=O)O)cc1	-7	2	-2	-1	-40	2	.	.
O=S(=O)(NCC1CN(S(=O)(=O)c2c(F)cccc2F)C1)c1ccc2c(c1)OCCO2	73*	3	-20	2	47	22	103*	0
COc1ccc2[nH]c(=O)c(CNc3ccc(C)cc3C)cc2c1	14*	8	-9	-2	-19	-5	5	0
COc1ccc(OC)c(NC(=O)CC2Oc3ccccc3NC2=O)c1 (configuration not stated)	-2	-1	-10	2	-44	-29	.	.
CCC(=O)NC(c1ccc(Cl)cc1Cl)c1ccc2cccnc2c1O (configuration not stated)	-2	20	-99	1	-50	37	.	.
SMILES	GalR3 antagonist	GASC-1 inh	697 NFkB inh	NR2E3 ag-1	NR2E3 ag-2	Jurkat NFkB inh	GalR3 antag conf	HEK-CNG parental
O=C(NC1CC1)C1=C[C@@H](c2ccc(Br)cc2)C[C@@H](OCc2ccc(CO)cc2)O1	-4	4	-15	-1	-31	3	.	.
COc1ccc(-c2ccc(-c3cc(=O)oc4c(C(C)C)ccc(C)c34)cc2)cc1	23*	.	1	.	6	.	13*	0
O=c1[nH]c2cc(NCCO)c([N+](=O)[O-])cc2[nH]1	21*	-1	4	-11	-15	-2	33*	2.8*
Cc1ccc2[nH]c3c(c2c1)CCCC3=O	-5	-19	10	2	-12	-7	.	.
Cc1ccc(S(=O)(=O)N2CCOC23CCN(C(=O)c2ccccc2Br)CC3)cc1	-7	2	9	3	-6	-7	.	.
CCOc1ccc(C2=Nn3c(nnc3-c3ccccc3OC)SC2)cc1	22*	-2	.	-1	25	.	45*	2.2*
COCCn1c(SCCCC(=O)c2ccc(Br)cc2)nnc1-c1ccncc1	18*	-7	-68	0	40	17	38*	0
Cc1ccc(NC(=O)COc2coc(CN3CCc4ccccc43)cc2=O)cc1Cl	-4	-2	-25	1	-19	6	.	.
CC(O)CN(CC(C)O)c1ccc2c(c1)Cc1cc([N+](=O)[O-])ccc1-2 (configuration not stated)	13*	.	.	.	-72	.	27*	1.4*
Cn1ccc(C(=O)OCC(=O)Nc2cccc3ccccc23)n1	2	-3	7	3	4	-2	.	.

Screening results deposited in PubChem BioAssay by several laboratories.
